Experimental data as given in ChEMBL document CHEMBL4219167, “Disulfiram-based disulfides as narrow-spectrum antibacterial agents” (Bioorg Med Chem Lett, 2018).

What was measured:
Yersinia enterocolitica = assay: Antibacterial activity against Yersinia enterocolitica WA-314 after 20 hrs by broth microdilution assay; format: functional; conditions: WA-314, 20 h
Method in brief: (§1)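 Yersinia cultured in tryptic soy broth at 28°C. A 0.5 McFarland suspension diluted 1:100 receives serial dilutions of agents from 1 mM or 1 mg/mL DMSO stocks; control antibiotics are in water.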

Bacillus anthracis [1] = assay: Antibacterial activity against Bacillus anthracis Sterne 34F2 after 20 hrs by broth microdilution assay; format: functional; conditions: Sterne 34F2, 20 h
Yersinia pestis [2] = assay: Antibacterial activity against Yersinia pestis Kim D2 after 20 hrs by broth microdilution assay; format: functional; conditions: Kim D2, 20 h
[3] = Selectivity index, ratio of IC50 for cytotoxicity against human HepG2 cells to MIC for antibacterial activity against vancomycin-resistant Staphylococcus aureus HIP14300; format: toxicity, cell-based; conditions: read-out: Selectivity Index
Vibrio cholerae = assay: Antibacterial activity against Vibrio cholerae TS D4 after 20 hrs by Todd Hewitt broth broth microdilution method; format: functional; conditions: TS D4, 20 h
Staphylococcus aureus [4] = assay: Antibacterial activity against vancomycin-intermediate resistant Staphylococcus aureus AR-217 after 20 hrs by broth microdilution assay; format: functional; conditions: AR-217, 20 h
Staphylococcus aureus [5] = assay: Synergistic antibacterial activity against methicillin-resistant Staphylococcus aureus COL assessed as fractional inhibitory concentration in presence of vancomycin after 20 hrs by checkerboard microdilution assay; format: functional
Salmonella typhi = assay: Antibacterial activity against Salmonella typhi Ty2 after 20 hrs by Todd Hewitt broth broth microdilution method; format: functional, Salmonella enterica subsp. enterica serovar Typhi str. Ty2; conditions: Salmonella enterica
Enterococcus faecium = assay: Antibacterial activity against vancomycin-resistant Enterococcus faecium ATCC 700221 after 20 hrs by broth microdilution assay; format: functional; conditions: ATCC 700221, 20 h
Method in brief: (§2)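 Brain heart infusion broth at 37°C; E. faecium under 5% CO2. Cells at 0.5 McFarland are diluted 1:100 and exposed to serial dilutions (DMSO stocks 1 mM or 1 mg/mL; controls in water).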

Staphylococcus aureus [6] = assay: Synergistic antibacterial activity against vancomycin-resistant Staphylococcus aureus HIP14300 assessed as fractional inhibitory concentration in presence of vancomycin after 20 hrs by checkerboard microdilution assay; format: functional
[7] = Selectivity index, ratio of IC50 for cytotoxicity against human HepG2 cells to MIC for antibacterial activity against vancomycin-intermediate resistant Staphylococcus aureus; format: toxicity, cell-based; conditions: read-out: Selectivity Index
Burkholderia cepacia = assay: Antibacterial activity against Burkholderia cepacia UCB 717 after 20 hrs by broth microdilution assay; format: functional; conditions: UCB 717, 20 h
Method in brief: (§3)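 Medium is tryptic soy broth, 37°C. Overnight culture is adjusted to 0.5 McFarland, diluted 1:100 and exposed to serial dilutions (test agents from 1 mM or 1 mg/mL DMSO stocks; control antibiotics in water). Incubation lasts 20 h. MIC is the lowest concentration with no visible growth.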

[8] = test system: Staphylococcus epidermidis; assay: Synergistic antibacterial activity against vancomycin-intermediate resistant Staphylococcus epidermidis NRS53 assessed as vancomycin MIC after 20 hrs by checkerboard microdilution assay; format: functional; conditions: NRS53, 20 h
Micrococcus luteus = assay: Antibacterial activity against Micrococcus luteus SK58 after 20 hrs by broth microdilution assay; format: functional; conditions: SK58, 20 h
Staphylococcus aureus [9] = assay: Synergistic antibacterial activity against vancomycin-intermediate resistant Staphylococcus aureus AR-217 after 20 hrs in presence of vancomycin by checkerboard microdilution assay; format: functional; conditions: AR-217, 20 h
Streptococcus agalactiae = assay: Antibacterial activity against Streptococcus agalactiae SGBS005 after 20 hrs by broth microdilution assay; format: functional; conditions: SGBS005, 20 h
Staphylococcus aureus [10] = assay: Synergistic antibacterial activity against vancomycin-intermediate resistant Staphylococcus aureus AR-217 assessed as fractional inhibitory concentration in presence of vancomycin after 20 hrs by checkerboard microdilution assay; format: functional
Klebsiella pneumoniae = assay: Antibacterial activity against Klebsiella pneumoniae 700603 after 20 hrs by broth microdilution assay; format: functional; conditions: Klebsiella pneumoniae, 700603, 20 h; method in brief: as §3
Bacillus anthracis [11] = assay: Antibacterial activity against Bacillus anthracis Ames 35 after 20 hrs by broth microdilution assay; format: functional; conditions: Ames 35, 20 h
Pseudomonas aeruginosa = assay: Antibacterial activity against Pseudomonas aeruginosa ATCC 15442 after 20 hrs by broth microdilution assay; format: functional; conditions: ATCC 15442, 20 h; method in brief: as §3
[12] = test system: Staphylococcus epidermidis; assay: Synergistic antibacterial activity against vancomycin-intermediate resistant Staphylococcus epidermidis NRS53 assessed as fractional inhibitory concentration in presence of vancomycin after 20 hrs by checkerboard microdilution assay; format: functional
Staphylococcus aureus [13] = assay: Synergistic antibacterial activity against methicillin-resistant Staphylococcus aureus COL in presence of vancomycin after 20 hrs by checkerboard microdilution assay; format: functional
Staphylococcus aureus [14] = assay: Antibacterial activity against methicillin-resistant Staphylococcus aureus COL after 20 hrs by broth microdilution assay; format: functional
Staphylococcus aureus [15] = assay: Synergistic antibacterial activity against vancomycin-resistant Staphylococcus aureus HIP14300 after 20 hrs in presence of vancomycin by checkerboard microdilution assay; format: functional; conditions: HIP14300, 20 h
Proteus mirabilis = assay: Antibacterial activity against Proteus mirabilis HM-752 after 20 hrs by broth microdilution assay; format: functional; conditions: HM-752, 20 h; method in brief: as §3
Staphylococcus aureus [16] = assay: Synergistic antibacterial activity against vancomycin-resistant Staphylococcus aureus HIP14300 assessed as vancomycin MIC after 20 hrs by checkerboard microdilution assay; format: functional; conditions: HIP14300, 20 h
Citrobacter freundii = assay: Antibacterial activity against Citrobacter freundii 4_7_47CFAA after 20 hrs by broth microdilution assay; format: functional
Method in brief: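 Brucella broth, 37°C, 5% CO2. Inoculum is 0.5 McFarland diluted 1:100, with serial drug dilutions from DMSO stocks (1 mM or 1 mg/mL) and control antibiotics in water.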

Yersinia pestis [17] = assay: Antibacterial activity against Yersinia pestis Kuma D7 after 20 hrs by broth microdilution assay; format: functional; conditions: Kuma D7, 20 h
[18] = rat, microsomes, 1 h
Burkholderia multivorans = assay: Antibacterial activity against Burkholderia multivorans CF2 after 20 hrs by broth microdilution assay; format: functional; conditions: CF2, 20 h; method in brief: as §3
[19] = rat, microsomes
Listeria monocytogenes = assay: Antibacterial activity against Listeria monocytogenes Gibson after 20 hrs by broth microdilution assay; format: functional; method in brief: as §2
Shigella dysenteriae = assay: Antibacterial activity against Shigella dysenteriae Newcastle 1934 after 20 hrs by broth microdilution assay; format: functional; conditions: Newcastle 1934, 20 h; method in brief: as §3
[20] = test system: Staphylococcus epidermidis; assay: Synergistic antibacterial activity against vancomycin-intermediate resistant Staphylococcus epidermidis NRS53 after 20 hrs in presence of vancomycin by checkerboard microdilution assay; format: functional; conditions: NRS53, 20 h
Staphylococcus aureus [21] = assay: Synergistic antibacterial activity against methicillin-resistant Staphylococcus aureus COL assessed as vancomycin MIC after 20 hrs by checkerboard microdilution assay; format: functional
HepG2 = assay: Cytotoxicity against human HepG2 cells assessed as reduction in cell viability after 72 hrs by MTT assay; format: cell-based; conditions: HepG2, 72 h
[22] = Selectivity index, ratio of IC50 for cytotoxicity against human HepG2 cells to MIC for antibacterial activity against methicillin-resistant Staphylococcus aureus COL; format: toxicity, cell-based; conditions: read-out: Selectivity Index
[23] = test system: Yersinia pseudotuberculosis; assay: Antibacterial activity against Yersinia pseudotuberculosis P61 after 20 hrs by broth microdilution assay; format: functional; conditions: P61, 20 h; method in brief: as §1
Staphylococcus aureus [24] = assay: Antibacterial activity against vancomycin-resistant Staphylococcus aureus HIP14300 after 20 hrs by broth microdilution assay; format: functional; conditions: HIP14300, 20 h
Bacillus anthracis [25] = assay: Antibacterial activity against Bacillus anthracis Weybridge after 20 hrs by broth microdilution assay; format: functional
Acinetobacter baumannii = assay: Antibacterial activity against Acinetobacter baumannii AB5075 after 20 hrs by broth microdilution assay; format: functional; conditions: AB5075, 20 h
[26] = test system: Staphylococcus epidermidis; assay: Antibacterial activity against vancomycin-intermediate resistant Staphylococcus epidermidis NRS6 after 20 hrs by broth microdilution assay; format: functional; conditions: NRS6, 20 h
Brucella neotomae = assay: Antibacterial activity against Brucella neotomae 5K33 after 20 hrs by broth microdilution assay; format: functional; conditions: 5K33, 20 h
Escherichia coli = assay: Antibacterial activity against Escherichia coli DC10B after 20 hrs by broth microdilution assay; format: functional; method in brief: as §3
[27] = test system: Staphylococcus epidermidis; assay: Antibacterial activity against vancomycin-intermediate resistant Staphylococcus epidermidis NRS53 after 20 hrs by broth microdilution assay; format: functional; conditions: NRS53, 20 h
Corynebacterium striatum = assay: Antibacterial activity against Corynebacterium striatum FS-1 after 20 hrs by broth microdilution assay; format: functional; conditions: FS-1, 20 h
Streptococcus pyogenes = assay: Antibacterial activity against Streptococcus pyogenes H293 after 20 hrs by broth microdilution assay; format: functional; conditions: H293, 20 h
Francisella tularensis = assay: Antibacterial activity against Francisella tularensis Utah 112 after 20 hrs by broth microdilution assay; format: functional; conditions: Utah 112, 20 h
Staphylococcus aureus [28] = assay: Antibacterial activity against methicillin-resistant Staphylococcus aureus; format: functional
Streptococcus pneumoniae = assay: Antibacterial activity against Streptococcus pneumoniae TCH8431 after 20 hrs by broth microdilution assay; format: functional; conditions: TCH8431, 20 h
Bacillus cereus = assay: Antibacterial activity against Bacillus cereus Gibson 971 after 20 hrs by broth microdilution assay; format: functional; conditions: Gibson 971, 20 h
Staphylococcus aureus [29] = assay: Synergistic antibacterial activity against vancomycin-intermediate resistant Staphylococcus aureus AR-217 assessed as vancomycin MIC after 20 hrs by checkerboard microdilution assay; format: functional; conditions: AR-217, 20 h
Rhodococcus erythropolis = assay: Antibacterial activity against Rhodococcus erythropolis SK121 after 20 hrs by broth microdilution assay; format: functional; conditions: SK121, 20 h
Method in brief: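 R. erythropolis grown in brain heart infusion broth at 30°C. A 0.5 McFarland suspension diluted 1:100 is treated with serial dilutions from 1 mM or 1 mg/mL DMSO stocks; control antibiotics are in water.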

CCCCCCCCSSC(=S)N(CC)CC
50 µM: IC50 (HepG2)
1.02 h: beta t1/2 [19]
32 µM: MIC (Yersinia pestis [2]) | MIC (Streptococcus agalactiae) | MIC (Yersinia pestis [17])
0.25 µg/mL: MIC (Staphylococcus aureus [9]) | MIC (Staphylococcus aureus [13])
22.6 µL/min/mg: CLH [18]
8 µM: MIC (Enterococcus faecium)
2 µM: MIC (Bacillus anthracis [1]) | MIC (Bacillus anthracis [25])
0.56: FIC (Staphylococcus aureus [10])
> 13: selectivity ratio [3] | selectivity ratio [7] | selectivity ratio [22]
16 µM: MIC (Micrococcus luteus)
> 32 µM: MIC (Yersinia enterocolitica) | MIC (Vibrio cholerae) | MIC (Salmonella typhi) | MIC (Burkholderia cepacia) | MIC (Klebsiella pneumoniae) | MIC (Pseudomonas aeruginosa) | MIC (Proteus mirabilis) | MIC (Citrobacter freundii) | MIC (Burkholderia multivorans) | MIC (Shigella dysenteriae) | MIC [23] | MIC (Acinetobacter baumannii) | MIC (Brucella neotomae) | MIC (Escherichia coli)
4 µM: MIC (Staphylococcus aureus [4]) | MIC (Bacillus anthracis [11]) | MIC (Staphylococcus aureus [14]) | MIC (Listeria monocytogenes) | MIC (Staphylococcus aureus [24]) | MIC [26]
2 µg/mL: MIC [8] | MIC [27]
1 µg/mL: MIC (Staphylococcus aureus [15]) | MIC (Staphylococcus aureus [16]) | MIC [20] | MIC (Staphylococcus aureus [21])
0.5: FIC (Staphylococcus aureus [6])
0.75: FIC (Staphylococcus aureus [5]) | FIC [12]

CCN(CC)C(=S)SSC(=S)N(CC)CC
4 µM: MIC (Bacillus cereus)
2 µg/mL: MIC (Staphylococcus aureus [15]) | MIC (Staphylococcus aureus [29]) | MIC [20]
16 µM: MIC (Streptococcus pyogenes) | MIC (Rhodococcus erythropolis)
32 µM: MIC (Yersinia pestis [2]) | MIC (Francisella tularensis) | MIC (Micrococcus luteus) | MIC (Staphylococcus aureus [14]) | MIC (Yersinia pestis [17]) | MIC (Burkholderia multivorans) | MIC (Staphylococcus aureus [24]) | MIC [26]
> 32 µM: MIC (Yersinia enterocolitica) | MIC (Corynebacterium striatum) | MIC (Vibrio cholerae) | MIC (Enterococcus faecium) | MIC (Burkholderia cepacia) | MIC (Streptococcus agalactiae) | MIC (Klebsiella pneumoniae) | MIC (Pseudomonas aeruginosa) | MIC (Streptococcus pneumoniae) | MIC (Proteus mirabilis) | MIC (Citrobacter freundii) | MIC (Listeria monocytogenes) | MIC (Shigella dysenteriae) | MIC [23] | MIC (Acinetobacter baumannii) | MIC (Brucella neotomae) | MIC (Escherichia coli)
38 µM: IC50 (HepG2)
4 µg/mL: MIC [8] | MIC [27]
8 µM: MIC (Staphylococcus aureus [4])
4 to 32 µg/mL: MIC (Staphylococcus aureus [28])
8 µg/mL: MIC (Staphylococcus aureus [16])
